This is an account of results in ChEMBL document CHEMBL1126266, “Dopaminergic and serotonergic activities of imidazoquinolinones and related compounds” (J Med Chem, 1992).

Where only a bound is given, the exact number is not on record here.

What is called Ki is the dissociation constant of the complex between target and ligand, obtained from inhibition or displacement. A low value points to higher affinity. A word on the ED50: it is the midpoint of the dose-response relation. A higher ED50 goes with a need for a large dose.

The subject of assay [1] is Rattus norvegicus. The assay is described as follows: Percent change in DOPA levels in rat brain following 1 mg/kg administration. The format is functional. The essentials: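 Upjohn CF-1 rats given drug or vehicle sc. Fifteen minutes later, m-hydroxybenzylhydrazine 100 mg/kg ip was given as decarboxylase inhibitor. Control and test groups (n = 6 each) compared by unpaired t test.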

Assay [2] deals with Rattus norvegicus. The assay is described as follows: Percent change in 5-HTP levels in rat brain following 1 mg/kg administration.
Assay [3] concerns the target T1, D(2) dopamine receptor (Rattus norvegicus, UniProt P61169). The assay is described as follows: Ability to displace [3H]raclopride from dopamine receptor D2 in rat striatal homogenates. The essentials: (§1)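 Rat striatal homogenate (1:300) incubated with [3H]raclopride (80 Ci/mmol) 1 h at room temperature. Filtered over PEI-pretreated filters, rinsed with 50 mM Tris pH 7.4, counted by liquid scintillation. Nonspecific binding with 1 μM haloperidol. IC50 by log-probit analysis from at least four concentrations in triplicate; Ki calculated from IC50.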

In assay [4] the target is T1, D(2) dopamine receptor. The assay is described as follows: Compound was evaluated for its ability to displace [3H]raclopride from dopamine receptor D2 in rat striatal homogenates. The essentials: as §1
Assay [5] is described as follows: Dose required to reduce neuronal firing of DA cells by 50%. The format is functional. The essentials: (§2)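 Male Sprague-Dawley rats (280-330 g) anesthetized with chloral hydrate 400 mg/kg ip. Extracellular recording from substantia nigra pars compacta neurons (action potential >2.5 ms), site verified histologically. Drug in distilled water given iv via femoral vein. Firing rate measured by integrated ratemeter.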

The target in assay [6] is T2, 5-hydroxytryptamine receptor 1A (Homo sapiens) (UniProt P08908).
T2 sequence (whole entry): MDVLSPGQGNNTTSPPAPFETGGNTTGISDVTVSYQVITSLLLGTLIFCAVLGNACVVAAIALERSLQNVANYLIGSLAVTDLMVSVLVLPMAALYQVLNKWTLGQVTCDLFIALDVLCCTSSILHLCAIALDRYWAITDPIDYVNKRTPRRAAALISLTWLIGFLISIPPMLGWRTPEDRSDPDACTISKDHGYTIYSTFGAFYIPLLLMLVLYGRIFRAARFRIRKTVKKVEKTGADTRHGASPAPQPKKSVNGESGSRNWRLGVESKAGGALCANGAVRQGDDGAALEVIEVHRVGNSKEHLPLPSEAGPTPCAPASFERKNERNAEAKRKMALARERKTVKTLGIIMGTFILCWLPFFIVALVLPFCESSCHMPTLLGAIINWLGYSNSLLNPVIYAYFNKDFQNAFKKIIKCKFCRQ
The assay is described as follows: Dose required to reduce neuronal firing of 5-HT1A cells by 50%. The class given is functional. The essentials:
(§3)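 Male Sprague-Dawley rats (280-330 g) under chloral hydrate 400 mg/kg ip. Extracellular recording from dorsal raphe neurons (biphasic spikes, about 0.8–2.5 spikes/s), location confirmed by dye deposit. Drug in distilled water given iv via femoral vein.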

For assay [7], the target named is T1, D(2) dopamine receptor. The assay is described as follows: Compound was evaluated for its ability to displace [3H]raclopride from Dopamine receptor D2 in rat striatal homogenates. The essentials: as §1
For assay [8], the species on record is Rattus norvegicus. The assay is described as follows: Dose required to reduce neuronal firing of dopaminergic cells by 50%. The format is functional. The essentials:
as §2

For assay [9], the species on record is Rattus norvegicus. The assay is described as follows: Dose required to reduce neuronal firing of serotonergic cells by 50%. The class given is functional. The essentials:
as §3

T1 sequence (P61169 whole entry): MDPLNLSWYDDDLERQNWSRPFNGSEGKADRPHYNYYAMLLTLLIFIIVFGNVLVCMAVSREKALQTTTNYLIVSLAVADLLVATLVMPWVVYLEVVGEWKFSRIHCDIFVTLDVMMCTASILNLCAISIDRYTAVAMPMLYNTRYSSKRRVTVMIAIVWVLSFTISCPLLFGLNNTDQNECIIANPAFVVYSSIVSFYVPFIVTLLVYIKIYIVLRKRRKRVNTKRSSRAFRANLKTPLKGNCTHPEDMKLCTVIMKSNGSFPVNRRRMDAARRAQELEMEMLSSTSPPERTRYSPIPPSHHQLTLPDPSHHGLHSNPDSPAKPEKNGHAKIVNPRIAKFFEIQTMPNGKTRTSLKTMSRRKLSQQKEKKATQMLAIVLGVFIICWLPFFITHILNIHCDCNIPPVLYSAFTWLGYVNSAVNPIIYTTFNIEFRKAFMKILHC

Consider `CCCN(CCC)C1Cc2cccc3c2N(C1)C(=O)CO3.O=C(O)/C=C/C(=O)O` (stereo not drawn), for which the Change in assay [1] is -18%; in [2] it was -12%.
`CN1CCc2cccc3c2[C@H]1Cc1ccc(O)c(O)c1-3` [APOMORPHINE]: the Change in assay [1] is -55%; in assay [2] it was 4%.
`CCCN(CCC)C1Cc2cccc3c2N(C1)C(=O)CC3` (stereo not drawn) returned a Ki in assay [3] of 83 nM. The results for the Change in [1] and in assay [2] were -41% and -48%, respectively.
The molecule `Oc1nc2cccc3c2n1CC(N(CC1CC1)CC1CC1)C3` (stereo not drawn) had a Ki in [3] of 7730 nM.
In assay [4], `CCCCNC1Cc2cccc3[nH]c(=O)n(c23)C1` (stereo not drawn) gave a Ki of over 10000 nM.
Turning to `CCCN(CCC)C1Cc2cccc3c2N(CC(=O)N3)C1.Cl` (stereo not drawn), the 50% effect level in assay [5] (ED50) was put at a dose of 0.039 mg/kg. The Ki in [3] stood at 30 nM. Moreover, the Change was -52% in [1] and 16% in assay [2].
For `CCCN(CCC)C1Cc2cccc3[nH]c(=O)c(=O)n(c23)C1.Cl` (stereo not drawn) the same measures were 0.088 mg/kg, 150 nM, -37% and 6%.
In [3], `CCCN(CCC)C1Cc2cccc3nc(S)n(c23)C1` (stereo not drawn) gave a Ki of 40 nM. For the same molecule, the Change in assay [1] is -38%; in assay [2], -7%.
Take `CCCN(CCC)C1Cc2cccc3c2N(C1)C(=O)NC3` (stereo not drawn): the figures for the 50% effective dose (ED50) in assay [6] and in assay [5] were 0.0034 mg/kg and 0.212 mg/kg, respectively. The molecule further gave a Ki in assay [3] of over 1000 nM. Further, the results for the Change in assay [1] and in assay [2] were -13% and -45%, respectively.
`C=CCN(CC=C)C1Cc2cccc3nc(O)n(c23)C1` (stereo not drawn) returned a Ki in assay [3] of over 10000 nM.
Still for that read-out and setting: next, `NC1Cc2cccc3nc(O)n(c23)C1` (stereo not drawn): over 10000 nM.
Same read-out and setting: the figure for `CCCCN(CCC)C1Cc2cccc3nc(O)n(c23)C1` (stereo not drawn) is 167 nM.
Molecule `CCCN(CCC)C1Cc2cccc3nc(C)n(c23)C1` (stereo not drawn) had a Ki in [7] of over 1000 nM.
On to `C=CCNC1Cc2cccc3nc(O)n(c23)C1` (stereo not drawn), for which the Ki in assay [3] stood at 363 nM.
As for `CCCNC1Cc2cccc3nc(O)n(c23)C1.Cl` (stereo not drawn), the ED50 in [6] came out at 0.65 mg/kg; in assay [5], 0.036 mg/kg. In [3], the affinity corresponds to a Ki of 1040 nM.
The molecule `CCCN(CCC)C1Cc2cccc3c2N(C1)C(=O)C3=O` (stereo not drawn) yielded a Ki in assay [3] of over 1000 nM. Also, the Change was -46% in [1] and -7% in [2].
The corresponding values for `CCCN(CCC)C1Cc2cccc3oc(=O)n(c23)C1` (stereo not drawn) are 899 nM, -27% and -6%.
`CCCN(CCC)C1Cc2cccc3nc(O)n(c23)C1.Cl` (stereo not drawn): the ED50 in [6] was found to be 0.34 mg/kg; in assay [5] it was 0.005 mg/kg. The inhibition constant Ki in assay [3] is 207 nM. In addition, the results for the Change in assay [1] and in [2] were -34% and 12%, respectively.
As to `CCCN(CCC)[C@H]1Cc2cccc3nc(O)n(c23)C1.Cl`, the 50% effective dose (ED50) in assay [5] is over 1 mg/kg. Further, the Ki in [4] was over 1000 nM. The figures for the Change in [1] and in assay [2] were 0.3% and 6.4%, respectively.
In [3], `CCCN(CCC)C1Cc2cccc3c2N(CC3)C1.O=C(O)/C=C/C(=O)O` (stereo not drawn) returned an inhibition constant Ki of over 1000 nM. Also, the Change in assay [1] was -33%; in [2], -13%.
Consider `CN(C)C1Cc2cccc3nc(O)n(c23)C1` (stereo not drawn), for which the inhibition constant Ki in assay [3] is over 10000 nM.
Same read-out and setting: the figure for `CCCCN(CCCC)C1Cc2cccc3nc(O)n(c23)C1` (stereo not drawn) is over 10000 nM.
Turning to `CCCN(CCC)C1Cc2cccc3ccn(c23)C1.O=C(O)/C=C/C(=O)O` (stereo not drawn), in [5], the ED50 worked out at 0.083 mg/kg. In addition, in assay [3], the Ki was 210 nM. Further, the Change is reported as -29% in [1] and -14% in assay [2].
`CCCN(Cc1ccccc1)C1Cc2cccc3[nH]c(=O)n(c23)C1` (stereo not drawn) registered a Ki in assay [3] of 1910 nM.
As to `CCCN(CCC)C1Cc2cccc3c2N(C1)C(=O)OC3.Cl` (stereo not drawn), the affinity in [3], expressed as Ki, was 292 nM. The Change is -36% in assay [1] and -13% in assay [2].
Take `CCCN(CCC)C1Cc2cccc3c2n(c(=O)n3C)C1` (stereo not drawn): the affinity in assay [4] corresponds to a Ki of 924 nM.
`CCCN(CCC)C1Cc2cccc3c2N(C1)C(=O)C3` (stereo not drawn) gave a Ki in assay [3] of 1080 nM. Besides, the Change was -53% in assay [1] and -11% in [2].
In turn, `CCCN(CCC)C1Cc2cccc3nc(SC)n(c23)C1` (stereo not drawn) returned an inhibitory constant (Ki) in [3] of over 1000 nM.
Same read-out and setting: the figure for `CCCN(CCC)C1Cc2cccc3c2N(CCC3)C1` (stereo not drawn) is 35 nM.
Consider `CCCN(CCC)C1Cc2cccc3c2N(C1)C(=O)CN3` (stereo not drawn), for which the affinity in [3] corresponds to a Ki of 80 nM. The Change in assay [1] is given as -37%; in [2] it was -32%.
Molecule `Oc1nc2cccc3c2n1CC(NCC1CC1)C3` (stereo not drawn) gave a Ki in [3] of 4000 nM.
As to `Br.CCCN(CCC)[C@@H]1Cc2cccc3nc(O)n(c23)C1`, in [4], the affinity corresponds to a Ki of 68 nM. Besides, the Change in assay [1] was -50%; in assay [2], -1.2%. In addition, the ED50 worked out at 0.0014 mg/kg in assay [8] and 0.107 mg/kg in assay [9].
As for `CCCN(CCC)C1Cc2cccc3ncn(c23)C1` (stereo not drawn), in assay [5], the ED50 is 0.219 mg/kg. Also, the Ki in assay [3] is over 1000 nM. In addition, the Change is given as -12% in assay [1] and -7% in assay [2].
`CCCN(CCC)C1Cc2cccc3ccc(=O)n(c23)C1` (stereo not drawn) showed a Ki in assay [3] of 315 nM. For the same molecule, the Change in assay [1] is on record as -40%; in assay [2] it was -18%.
